Each block holds one compound with its values, some of them ahead of it. Activity calls are given as the source filed them. No cut-off for these calls is given here.
What was measured:
[1] = biological target: T1, Sphingosine 1-phosphate receptor 3 (Homo sapiens, UniProt Q99500); experiment: Agonist activity at human S1P3 receptor expressed in CHO-K1 cells co-expressing Gq/i5 G-protein assessed as calcium mobilization by FLIPR assay; format: functional, cell-based
Method in brief: (§1)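 hS1P3 and Gq/i5 co-transfected into CHO-K1 cells; agonism read as Ca2+ mobilization. Percent efficacy is relative to 0.200 μM S1P, and >top concentration is reported when activity stays under 10% of control. Each value is the mean of at least two determinations.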

[2] = biological target: T2, Sphingosine 1-phosphate receptor 1 (Homo sapiens, UniProt P21453); experiment: Agonist activity at human S1P1 receptor expressed in human U2OS cells co-expressing eGFP assessed as receptor internalization after 1 hr relative to 1-(4-(6-benzylbenzofuran-2-yl)-3-fluorobenzyl)azetidine-3-carboxylic acid; format: functional, cell-based
Method in brief: (§2)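 hS1P1-GFP fusion expressed in U2OS cells; agonism read as receptor internalization. Percent efficacy is relative to 1.00 μM reference agonist, and >top concentration is reported when activity stays under 10% of control. Each value is the mean of at least two determinations.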

[3] = biological target: T2, Sphingosine 1-phosphate receptor 1; experiment: Agonist activity at human S1P1 receptor expressed in human U2OS cells co-expressing eGFP assessed as receptor internalization after 1 hr; format: functional, cell-based; method in brief: as §2
[4] = biological target: T1, Sphingosine 1-phosphate receptor 3; experiment: Agonist activity at human S1P3 receptor expressed in CHO-K1 cells co-expressing Gq/i5 G-protein assessed as calcium mobilization by FLIPR assay relative to S1P; format: functional, cell-based; method in brief: as §1
Rattus norvegicus [5] = experiment: Immunomodulatory activity in Lewis rat assessed as reduction of circulating lymphocytes count at 1 mg/kg, po after 24 hrs relative to control; format: functional; set-up: scale not given: the % may be the effect or the level left
Method in brief: (§3)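 Female Lewis rats dosed orally at 0.3, 1.0 or 3.0 mg/kg in 20% captisol, pH 2, N = 5/group. Blood lymphocyte counts and plasma concentration taken 24 h postdose. Compared with vehicle by ANOVA/Dunnett's test, P < 0.05.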

[6] = Fraction unbound in rat plasma at 5 ug/ml by ultracentrifugation analysis; format: ADME, cell-free
Method in brief: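 Plasma protein binding determined by ultracentrifugation at 5.0 μg/mL test compound.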

[7] = Volume of distribution at steady state in cynomolgus monkey at 4 mg/kg, iv and 10 mg/kg, po; format: ADME, organism-based, Macaca fascicularis; conditions: in vivo, read-out: Vdss
Method in brief: (§4)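 Male cynomolgus monkeys, N = 3 per route: iv 4 mg/kg in 20% captisol, pH 4; po 10 mg/kg in 20% captisol with 1% pluronic F68 and 1% HPMC, pH 2. Clearance expressed also as percent of liver blood flow.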

Rattus norvegicus [8] = experiment: Toxicity in Sprague-Dawley rat assessed as proconvulsive activity at 100 mg/kg, po qd for 4 days; format: organism-based; set-up: dose 100 mg/kg, route oral; conditions: in vivo, 96 h
Method in brief: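 Sprague-Dawley rats (N = 3) dosed orally at 100 mg/kg once daily for 4 days and observed for proconvulsive activity.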

Rattus norvegicus [9] = experiment: Cardiotoxicity in rat assessed as effect on heart rate at 30 mg/kg, po; format: toxicity, organism-based; set-up: dose 30 mg/kg, route oral; conditions: in vivo
Method in brief: (§5)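 Telemetered rats given oral doses; heart rate and mean arterial pressure monitored to set a no-effect level.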

[10] = Mean residence time in Sprague-Dawley rat at 2 mg/kg, iv and 15 mg/kg, po; format: ADME, organism-based; conditions: in vivo
Method in brief: (§6)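 Female Sprague-Dawley rats, N = 3 per route: iv 2 mg/kg in DMSO; po 15 mg/kg in 20% captisol, pH 2. Clearance expressed also as percent of liver blood flow.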

Rattus norvegicus [11] = experiment: Immunosuppressive activity in delayed-type hypersensitivity Lewis rat model assessed as reduction of ovalbumin/complete Freund's adjuvant-induced ear swelling at 1 to 3 mg/kg, po qd for 10 days; format: functional, organism-based
Method in brief: (§7)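 Female Lewis rats dosed orally once daily for 10 days at 0.1–3.0 mg/kg in 20% captisol, pH 2 (N = 8/group; N = 4 at 3.0 mg/kg). On day 1 rats were immunized with ovalbumin plus complete Freund's adjuvant. One week later ovalbumin was injected intracutaneously into one ear. Ear-thickness change and blood lymphocytes measured 48 h after challenge; compared with vehicle by ANOVA/Dunnett's test.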

Rattus norvegicus [12] = experiment: Cardiotoxicity in rat assessed as effect on mean arterial pressure at 30 mg/kg, po; format: toxicity, organism-based, Artery; set-up: dose 30 mg/kg, route oral; conditions: in vivo; method in brief: as §5
[13] = AUC (0 to 24 hrs) in Sprague-Dawley rat at 100 mg/kg, po qd for 4 days; format: ADME, organism-based; set-up: time < 24 hr, dose 100 mg/kg, route oral; conditions: plasma
[14] = Volume of distribution at steady state in Sprague-Dawley rat at 2 mg/kg, iv and 15 mg/kg, po; format: ADME, organism-based; conditions: in vivo, read-out: Vdss; method in brief: as §6
[15] = Oral bioavailability in Sprague-Dawley rat at 15 mg/kg; format: ADME, organism-based; conditions: in vivo; method in brief: as §6
[16] = Mean residence time in cynomolgus monkey at 4 mg/kg, iv and 10 mg/kg, po; format: ADME, organism-based, Macaca fascicularis; conditions: in vivo; method in brief: as §4
[17] = Half life in cynomolgus monkey at 4 mg/kg, iv and 10 mg/kg, po; format: ADME, organism-based, Macaca fascicularis; conditions: in vivo; method in brief: as §4
[18] = Oral bioavailability in cynomolgus monkey at 10 mg/kg; format: ADME, organism-based, Macaca fascicularis; conditions: in vivo; method in brief: as §4
[19] = Inhibition of human cytochrome P450; format: ADME
[20] = Cmax in Sprague-Dawley rat at 100 mg/kg, po qd for 4 days; format: ADME, organism-based; set-up: dose 100 mg/kg, route oral; conditions: in vivo
Cynomolgus monkey = experiment: Liver blood flow in cynomolgus monkey at 4 mg/kg, iv and 10 mg/kg, po; format: ADME, organism-based, Macaca fascicularis; conditions: in vivo; method in brief: as §4
Rattus norvegicus [21] = experiment: Liver blood flow in Sprague-Dawley rat at 2 mg/kg, iv and 15 mg/kg, po; format: ADME, organism-based; conditions: in vivo; method in brief: as §6
[22] = Clearance in cynomolgus monkey at 4 mg/kg, iv and 10 mg/kg, po; format: ADME, organism-based, Macaca fascicularis; conditions: in vivo; method in brief: as §4
Rattus norvegicus [23] = experiment: Immunosuppressive activity in delayed-type hypersensitivity Lewis rat model assessed as reduction of ovalbumin/complete Freund's adjuvant-induced ear swelling at 0.3 mg/kg, po qd for 10 days; format: functional, organism-based; set-up: dose 0.3 mg/kg; method in brief: as §7
[24] = Half life in Sprague-Dawley rat at 2 mg/kg, iv and 15 mg/kg, po; format: ADME, organism-based; conditions: in vivo; method in brief: as §6
[25] = Clearance in Sprague-Dawley rat at 2 mg/kg, iv and 15 mg/kg, po; format: ADME, organism-based; conditions: in vivo; method in brief: as §6
Rattus norvegicus [26] = experiment: Immunomodulatory activity in po dosed Lewis rat assessed as reduction of circulating lymphocytes count after 24 hrs; format: functional, organism-based; method in brief: as §3
Rattus norvegicus [27] = experiment: Immunomodulatory activity in Lewis rat assessed as reduction of circulating lymphocytes count at 0.3 mg/kg, po after 24 hrs relative to control; format: functional; method in brief: as §3
Rattus norvegicus [28] = experiment: Immunomodulatory activity in Lewis rat assessed as reduction of circulating lymphocytes count at 3 mg/kg, po after 24 hrs relative to control; format: functional; method in brief: as §3
[29] = Mutagenic activity in Salmonella Typhimurium by Ames test; format: toxicity; conditions: salmonella enterica subsp. enterica serovar typhimurium

T1 sequence (Q99500 whole entry): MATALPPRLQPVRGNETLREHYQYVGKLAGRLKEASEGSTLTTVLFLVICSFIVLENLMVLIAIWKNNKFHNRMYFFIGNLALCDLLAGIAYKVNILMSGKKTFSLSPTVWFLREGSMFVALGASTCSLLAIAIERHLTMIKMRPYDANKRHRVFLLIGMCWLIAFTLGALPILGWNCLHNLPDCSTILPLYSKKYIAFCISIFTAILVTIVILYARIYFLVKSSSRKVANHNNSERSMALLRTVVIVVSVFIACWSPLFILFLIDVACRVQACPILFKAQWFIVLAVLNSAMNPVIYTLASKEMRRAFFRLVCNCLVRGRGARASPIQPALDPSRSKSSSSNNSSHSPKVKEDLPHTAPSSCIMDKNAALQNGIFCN
T2 sequence (P21453 whole entry, the tested form may be a part): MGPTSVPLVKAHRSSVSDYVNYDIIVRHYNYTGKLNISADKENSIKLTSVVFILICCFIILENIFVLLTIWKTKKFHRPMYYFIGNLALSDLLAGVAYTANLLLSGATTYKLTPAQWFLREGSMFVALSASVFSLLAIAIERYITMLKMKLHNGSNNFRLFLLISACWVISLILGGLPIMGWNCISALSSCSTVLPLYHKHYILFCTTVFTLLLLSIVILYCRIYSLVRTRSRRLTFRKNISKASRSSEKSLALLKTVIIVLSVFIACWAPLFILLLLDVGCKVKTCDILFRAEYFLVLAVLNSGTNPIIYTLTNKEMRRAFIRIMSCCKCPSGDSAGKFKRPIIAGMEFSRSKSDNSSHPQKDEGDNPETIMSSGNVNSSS

- EC50 [1]: > 25000 nM
- Efficacy [2]: 126%
- EC50 [3]: 126 nM
Compound: O=C(O)C1CN(Cc2ccc(-c3nc4cc(Cc5c(F)cccc5F)ccc4s3)c(F)c2)C1

- EC50 [1]: > 25000 nM
- Efficacy [2]: 117%
- EC50 [3]: 159 nM
Compound: O=C(O)C1CN(Cc2ccc(-c3nc4cc(Cc5ccc(Cl)cc5)ccc4s3)c(F)c2)C1

- EC50 [1]: 2440 nM
- Efficacy [4]: 40%
- Efficacy [2]: 118%
- EC50 [3]: 26 nM
Compound: Cc1ccccc1Cc1ccc2sc(-c3ccc(CN4CC(C(=O)O)C4)cc3F)nc2c1
- Activity (Rattus norvegicus [5]): 63%

- EC50 [1]: > 2500 nM
- Efficacy [2]: 92%
- EC50 [3]: 54 nM
Compound: Cc1cccc(Cc2ccc3sc(-c4ccc(CN5CC(C(=O)O)C5)cc4F)nc3c2)c1

- EC50 [1]: 679 nM
- Efficacy [4]: 42%
- EC50 [3]: 13 nM
Compound: O=C(O)C1CN(Cc2ccc(-c3cc4ccc(Cc5ccccc5)cc4o3)c(F)c2)C1

- EC50 [1]: 4880 nM
- Efficacy [4]: 41%
- Efficacy [2]: 121%
- EC50 [3]: 42 nM
Compound: O=C(O)C1CN(Cc2ccc(-c3nc4cc(Cc5ccccc5Cl)ccc4s3)c(F)c2)C1
- Activity (Rattus norvegicus [5]): 63%

- EC50 [1]: 1730 nM
- fraction unbound at 5 ug/ml [6]: 0.015
- Efficacy [4]: 42%
- Efficacy [2]: 96%
Compound: O=C(O)C1CN(Cc2ccc(-c3cc4cc(Cc5ccccc5)ccc4o3)c(F)c2)C1

- EC50 [1]: 3470 nM
- Vd [7]: 1.6 L/kg
- fraction unbound at 5 ug/ml [6]: 0.021
- Efficacy [4]: 14%
- Efficacy [2]: 115%
- MRT [10]: 10 h
- AUC at 24 h [13]: 987 µg·h/mL
- Vd [14]: 3.3 L/kg
- bioavailability [15]: 68%
- MRT [16]: 3.3 h
- half-life [17]: 35.2 h
- bioavailability [18]: 23%
- inhibition (INH) [19]: Not Active
- Cmax [20]: 49000 ng/mL
- LBF (Cynomolgus monkey): 19%
- LBF (Rattus norvegicus [21]): 10%
- clearance [22]: 8.33 mL/min/kg
- half-life [24]: 7.5 h
- clearance [25]: 5.5 mL/min/kg
Compound: O=C(O)C1CN(Cc2ccc(-c3nc4cc(Cc5ccccc5F)ccc4s3)c(F)c2)C1
- Activity (Rattus norvegicus [8]): Non-toxic
- Activity (Rattus norvegicus [9]): Non-toxic
- Efficacy (Rattus norvegicus [11]): Active
- Activity (Rattus norvegicus [12]): Non-toxic
- Efficacy (Rattus norvegicus [23]): Active
- Efficacy (Rattus norvegicus [26]): Dose-dependent effect
- Efficacy (Rattus norvegicus [27]): 34%
- Activity (Rattus norvegicus [5]): 63%
- Efficacy (Rattus norvegicus [28]): 74%
- Activity [29]: Non-toxic

- EC50 [1]: 542 nM
- Efficacy [4]: 87%
- Efficacy [2]: 108%
- EC50 [3]: 94 nM
Compound: O=C(O)C1CN(Cc2ccc(-c3nc4ccc(Cc5ccccc5)cc4o3)c(F)c2)C1

- EC50 [1]: 1910 nM
- Efficacy [4]: 37%
- Efficacy [2]: 129%
- EC50 [3]: 33 nM
Compound: O=C(O)C1CN(Cc2ccc(-c3nc4cc(Cc5ccc(F)cc5)ccc4s3)c(F)c2)C1

- Efficacy [4]: 50%
- Efficacy [2]: 84%
Compound: O=C(O)C1CN(Cc2ccc(-c3nc4ccc(Cc5ccccc5)cc4s3)c(F)c2)C1

- EC50 [1]: 687 nM
- Efficacy [4]: 22%
- Efficacy [2]: 138%
- EC50 [3]: 21 nM
Compound: O=C(O)C1CN(Cc2ccc(-c3nc4cc(Cc5cccc(F)c5)ccc4s3)c(F)c2)C1

- EC50 [1]: > 25000 nM
- EC50 [3]: > 6250 nM
Compound: O=C(O)C1CN(Cc2ccc(-c3nc4ccc(Cc5ccccc5)cc4[nH]3)c(F)c2)C1

- EC50 [1]: 967 nM
- Efficacy [4]: 19%
- Efficacy [2]: 151%
- EC50 [3]: 30 nM
Compound: O=C(O)C1CN(Cc2ccc(-c3nc4cc(Cc5ccc(F)c(F)c5)ccc4s3)c(F)c2)C1

- EC50 [1]: 1110 nM
- Efficacy [4]: 43%
- Efficacy [2]: 53%
- EC50 [3]: 2890 nM
Compound: O=C(O)C1CN(Cc2ccc(-n3cc4cc(Cc5ccccc5)ccc4n3)c(F)c2)C1

- EC50 [1]: 1800 nM
- Efficacy [4]: 17%
- Efficacy [2]: 132%
- EC50 [3]: 77 nM
Compound: Cc1ccc(Cc2ccc3sc(-c4ccc(CN5CC(C(=O)O)C5)cc4F)nc3c2)cc1

- EC50 [1]: 354 nM
- Efficacy [4]: 77%
- Efficacy [2]: 105%
- EC50 [3]: 325 nM
Compound: O=C(O)C1CN(Cc2ccc(-c3nc4cc(Cc5ccccc5)ccc4o3)c(F)c2)C1

- EC50 [1]: > 25000 nM
- Efficacy [2]: 115%
- EC50 [3]: 6720 nM
Compound: O=C(O)C1CN(Cc2ccc(-c3cn4cc(Cc5ccccc5)ccc4n3)c(F)c2)C1

- EC50 [1]: 6090 nM
- Efficacy [4]: 50%
- Efficacy [2]: 110%
- EC50 [3]: 741 nM
Compound: O=C(O)C1CN(Cc2ccc(-c3cn4ccc(Cc5ccccc5)cc4n3)c(F)c2)C1

- EC50 [1]: 1200 nM
- Efficacy [4]: 24%
- Efficacy [2]: 186%
- EC50 [3]: 42 nM
Compound: O=C(O)C1CN(Cc2ccc(-c3nc4cc(Cc5ccc(F)cc5F)ccc4s3)c(F)c2)C1

- EC50 [1]: 2710 nM
- Efficacy [4]: 48%
- Efficacy [2]: 100%
- EC50 [3]: 1810 nM
Compound: O=C(O)C1CN(Cc2ccc(-n3cc4ccc(Cc5ccccc5)cc4n3)c(F)c2)C1

- EC50 [1]: 3880 nM
- Efficacy [4]: 35%
- Efficacy [2]: 141%
- EC50 [3]: 49 nM
Compound: O=C(O)C1CN(Cc2ccc(-c3nc4cc(Cc5cccc(Cl)c5)ccc4s3)c(F)c2)C1

- Efficacy [4]: 24%
- EC50 [3]: 42 nM
Compound: O=C(O)C1CN(Cc2ccc(-c3nc4cc(Cc5ccccc5)ccc4s3)c(F)c2)C1
